# Measured values gathered from unrelated publications.
# Protocols differ between the studies behind these lines.
# Target: Tyrosine-protein kinase Fer (FER, Homo sapiens, UniProt P16591)
SMILES,assay,conditions,remaining binding
COc1cnc(Nc2cccc(S(N)(=O)=O)c2)nc1N1CCN(c2ccccc2)C(=O)C1,"binding, competition with immobilised ligand",1 µM,100%
CCC(=O)N[C@H]1CC[C@@H](C(=O)N(C)c2ccc(-c3nc4ccccc4o3)cc2)C1,"cell-free assay, competition with immobilised ligand",1 µM,90%
C[C@H]1CCN(c2nccc(-c3cnn4ncccc34)n2)C1,binding,1 µM,93%
O=C(Nc1c[nH]nc1C(=O)NC1CCNCC1)c1cc(F)cc(F)c1,"binding, competition with immobilised ligand",1 µM,100%
CC1CCCN1c1nccc(-c2cnn3ncccc23)n1 (stereo not drawn),binding,1 µM,100%
CC(=O)c1c(NS(C)(=O)=O)c2cc(-c3ccc(Cl)cc3)c(-c3ccc(Cl)cc3Cl)nc2n(C)c1=O,"cell-free assay, competition with immobilised ligand",1 µM,100%
F[C@@H]1CCN(c2nccc(-c3cnn4ncccc34)n2)C1,binding,1 µM,81%
O=C(NCCCN1CCOCC1)c1ccc(Nc2ncc(Cl)c(-c3ccc(Cl)s3)n2)cc1,"binding, competition with immobilised ligand",1 µM,86%
Cc1c(C(=O)O)cc(-c2ccc(C3CCNCC3)cc2)c2ccc(-c3ccc(C(F)(F)F)cc3)cc12,"binding, competition with immobilised ligand",1 µM,100%
COc1cnc(Nc2cccc(S(N)(=O)=O)c2)nc1N1CCN(c2ccccc2)CC1,"binding, competition with immobilised ligand",1 µM,100%
Cc1cnn2ncc(-c3ccnc(N(C)C)n3)c2c1,binding,1 µM,92%
C=CC(=O)N1CCC(C(=O)NCC(=O)N2CCN(c3nc(-c4cnc(N)nc4C(F)F)nc(N4CCOCC4)n3)CC2)CC1,"binding, competition with immobilised ligand",1 µM,87%
CO[C@H]1CC[C@H](CNc2ccc(S(=O)(=O)NC(=O)c3ccc(N4CCN(CC5=C(c6ccc(Cl)cc6)CC(C)(C)CC5)CC4)cc3Oc3cnc4[nH]ccc4c3)cc2[N+](=O)[O-])CC1,"cell-free assay, competition with immobilised ligand",1 µM,67%
O=C(NCCCN1CCOCC1)c1ccc(Nc2nccc(-c3cc4ccccc4s3)n2)cc1,"binding, competition with immobilised ligand",1 µM,100%
C[C@@H](c1ccc(-n2cnc3c(N)ncnc32)cc1)N1CCc2nn(C)c(Cc3ccccc3)c2C1=O,"binding, competition with immobilised ligand",0.1 µM,100%
O=C(c1ccc(Nc2ncc(Cl)c(-c3ccc(Cl)s3)n2)cc1)N1CCC(N2CCCC2)CC1,"binding, competition with immobilised ligand",1 µM,81%
COc1ccc2cc(OCC3(C(=O)O)CN(C(=O)c4ccc(F)cc4)C3)ccc2c1,"cell-free assay, competition with immobilised ligand",1 µM,74%
N[C@H]1CCN(c2nccc(-c3cnn4ncccc34)n2)C1,binding,1 µM,97%
CC(=O)C1=C(C)N(c2cccc(C(F)(F)F)c2)C(=O)N[C@@H]1c1ccc(C#N)nc1,"cell-free assay, competition with immobilised ligand",1 µM,96.9%
CN(C)c1ncc(F)c(-c2cnn3ncccc23)n1,binding,1 µM,82%
CCN1CCN(Cc2ccc(C(=O)Nc3ccc(C)c(Oc4ccc5c(c4)CC(=O)N5)c3)cc2C(F)(F)F)CC1,"binding, competition with immobilised ligand",1 µM,100%
